ChEMBL document CHEMBL1155950, “Novel amidino-substituted thienyl- and furylvinylbenzimidazole: derivatives and their photochemical conversion into corresponding diazacyclopenta[c]fluorenes. synthesis, interactions with DNA and RNA, and antitumor evaluation. 4” (J Med Chem, 2008)
Activity calls are given as the source filed them. The rule behind the calls is not given here.

Key:
MIA PaCa-2 [1] = assay: Antiproliferative activity against human MiaPaCa2 cells after 72 hrs by MTT assay; assay type: functional, cell-based; settings: MIA PaCa-2, 72 h
Outline: (§1)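 Monolayer cultures in DMEM with 10% FBS, 2 mM L-glutamine, penicillin and streptomycin, at 37 °C in 5% CO2. Seeded at 1 × 10⁴ to 3 × 10⁴ cells/mL on day 0. Compounds added at 10^-8 to 10^-4 M, then 72 h. MTT read-out, quadruplicate in three experiments, with a solvent control. IC50 by linear regression of percent growth around 50%.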

HEp-2 = assay: Antiproliferative activity against human Hep2 cells after 72 hrs by MTT assay; assay type: functional, cell-based; settings: HEp-2, 72 h; outline: as §1
SW-620 = assay: Antiproliferative activity against human SW620 cells after 72 hrs by MTT assay; assay type: functional, cell-based; settings: SW-620, 72 h; outline: as §1
[2] = Antiproliferative activity against human WI38 cells after 72 hrs by MTT assay; assay type: cell-based; settings: WI-38, 72 h
MCF7 = assay: Antiproliferative activity against human MCF7 cells after 72 hrs by MTT assay; assay type: functional, cell-based; settings: MCF7, 72 h; outline: as §1
HeLa [3] = assay: Antiproliferative activity against human HeLa cells after 72 hrs by MTT assay; assay type: functional, cell-based; outline: as §1
Bos taurus [4] = species: Bos taurus; assay: Inhibition of calf thymus topoisomerase 1 assessed as induction of supercoiled plasmid pCI DNA nicking at 100 uM after 30 mins by gel electrophoresis
Outline: (§2)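 Calf thymus topoisomerase I (8 U) with 0.8 µg negatively supercoiled pCI plasmid in relaxation buffer (10 mM Tris-HCl pH 7.5, 175 mM KCl, 5 mM MgCl2, 0.1 mM EDTA, 2.5% glycerol), ± test agent, 37 °C for 30 min. Stopped with SDS, then proteinase K digestion and phenol/chloroform/isoamyl alcohol extraction. Split onto 1% agarose gels with or without 0.5 µg/mL ethidium bromide. Nicked, relaxed and supercoiled bands viewed under UV.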

Nucleic Acid = assay: Binding affinity to polyA-polyU double stranded RNA at 0.3 of [compound]/[double stranded polynucleotide] at pH 7.0 by thermal denaturation assay; assay type: nucleic-acid assay
Outline: (§3)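 Absorbance at 260 nm followed against temperature for free polynucleotide and complexes, in Na cacodylate buffer pH 7.0, I = 0.05 mol dm^-3. Ligand absorbance subtracted and curves normalized. Tm taken from the first-derivative maximum or by tangent method. ΔTm = Tm(complex) − Tm(free), average of at least two runs, error ±0.5 °C.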

DNA [5] = assay: Binding affinity to calf thymus DNA at 0.3 of [compound]/[calf thymus DNA] at pH 7.0 by thermal denaturation assay; assay type: nucleic-acid assay; settings: Bos taurus; outline: as §3
DNA [6] = assay: Binding affinity to calf thymus DNA at 0.1 of [compound]/[calf thymus DNA] at pH 7.0 by thermal denaturation assay; assay type: nucleic-acid assay; settings: Bos taurus; outline: as §3
DNA [7] = assay: Binding affinity to calf thymus DNA at 0.2 of [compound]/[calf thymus DNA] at pH 7.0 by thermal denaturation assay; assay type: nucleic-acid assay; settings: Bos taurus; outline: as §3
DNA [8] = assay: Binding affinity to calf thymus DNA at pH 7.0 by fluorimetric titration; assay type: nucleic-acid assay; settings: Bos taurus
Outline: (§4)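 Polynucleotide, given as phosphate concentration, added in portions to the compound in Na cacodylate buffer pH 7.0, I = 0.05 mol dm^-3, with polynucleotide in high excess. Emission recorded 350–550 nm, absorbance below 0.05 at excitation. Ks and n from nonlinear least-squares Scatchard fits. log K recalculated at fixed n = 0.2.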

MIA PaCa-2 [9] = assay: Cell cycle arrest in human MiaPaCa2 cells assessed as accumulation at sub G1 phase at 10 uM after 24 hrs by flow cytometry; assay type: functional
Outline: (§5)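 2 × 10⁵ cells per well, compound (10 µM) added after 24 h, then 24, 48 or 72 h. Floating and attached cells pooled, fixed in 70% ethanol and kept at −20 °C. Stained with PI 1 µg/mL plus RNase A 0.2 µg/µL. 20 000 events by flow cytometry, phase percentages from DNA histograms. Duplicates, repeated at least twice.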

MIA PaCa-2 [10] = assay: Cell cycle arrest in human MiaPaCa2 cells assessed as accumulation at G1/G0 phase at 10 uM after 48 hrs by flow cytometry; assay type: functional; outline: as §5
MIA PaCa-2 [11] = assay: Cell cycle arrest in human MiaPaCa2 cells assessed as accumulation at S phase at 10 uM after 72 hrs by flow cytometry; assay type: functional; outline: as §5
MIA PaCa-2 [12] = assay: Induction of apoptosis in human MiaPaCa2 cells at 5 uM after 72 hrs by annexin V assay; assay type: functional
Outline: (§6)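 2 × 10⁴ cells per well, compounds added after 24 h, exposure 72 h. Floating and attached cells collected, washed and stained with annexin-V-fluorescein plus PI in Hepes buffer, then counted by fluorescence microscopy. Annexin-V-positive cells scored apoptotic, annexin-V/PI-positive scored necrotic. Apoptotic percentage taken relative to total cells.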

MIA PaCa-2 [13] = assay: Cell cycle arrest in human MiaPaCa2 cells assessed as accumulation at G2/M phase at 10 uM after 24 hrs by flow cytometry; assay type: functional; outline: as §5
MIA PaCa-2 [14] = assay: Cell cycle arrest in human MiaPaCa2 cells assessed as accumulation at G2/M phase at 10 uM after 48 hrs by flow cytometry; assay type: functional; outline: as §5
Bos taurus [15] = species: Bos taurus; assay: Inhibition of calf thymus topoisomerase 1 assessed as induction of supercoiled plasmid pCI DNA nicking at 200 uM after 30 mins by gel electrophoresis
Outline: (§7)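 Calf thymus topoisomerase I (8 U) with 0.8 µg supercoiled pCI in Tris-HCl pH 7.5 buffer with 175 mM KCl, 5 mM MgCl2, 0.1 mM EDTA and 2.5% glycerol, 37 °C for 30 min. Stopped with SDS, then proteinase K at 37 °C for 15 min and phenol/chloroform extraction. Run on 1% agarose with or without 0.5 µg/mL EtBr and viewed under UV.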

MIA PaCa-2 [16] = assay: Cell cycle arrest in human MiaPaCa2 cells assessed as accumulation at G1/G0 phase at 10 uM after 72 hrs by flow cytometry; assay type: functional; outline: as §5
MIA PaCa-2 [17] = assay: Cell cycle arrest in human MiaPaCa2 cells assessed as accumulation at sub G1 phase at 10 uM after 48 hrs by flow cytometry; assay type: functional; outline: as §5
MIA PaCa-2 [18] = assay: Cell cycle arrest in human MiaPaCa2 cells assessed as accumulation at S phase at 10 uM after 24 hrs by flow cytometry; assay type: functional; outline: as §5
MIA PaCa-2 [19] = assay: Cell cycle arrest in human MiaPaCa2 cells assessed as accumulation at G2/M phase at 10 uM after 72 hrs by flow cytometry; assay type: functional; outline: as §5
MIA PaCa-2 [20] = assay: Cell cycle arrest in human MiaPaCa2 cells assessed as accumulation at G1/G0 phase at 10 uM after 24 hrs by flow cytometry; assay type: functional; outline: as §5
HeLa [21] = assay: Induction of apoptosis in human HeLa cells at 5 uM after 72 hrs by annexin V assay; assay type: functional; outline: as §6
MIA PaCa-2 [22] = assay: Induction of apoptosis in human MiaPaCa2 cells at 10 uM after 72 hrs by annexin V assay; assay type: functional; outline: as §6
MIA PaCa-2 [23] = assay: Cell cycle arrest in human MiaPaCa2 cells assessed as accumulation at S phase at 10 uM after 48 hrs by flow cytometry; assay type: functional; outline: as §5
Bos taurus [24] = species: Bos taurus; assay: Inhibition of calf thymus topoisomerase 1-mediated supercoiled plasmid pCI DNA relaxation activity at 200 uM after 30 mins by gel electrophoresis; outline: as §7
HeLa [25] = assay: Induction of apoptosis in human HeLa cells at 10 uM after 72 hrs by annexin V assay; assay type: functional; outline: as §6
MIA PaCa-2 [26] = assay: Cell cycle arrest in human MiaPaCa2 cells assessed as accumulation at sub G1 phase at 10 uM after 72 hrs by flow cytometry; assay type: functional; outline: as §5
[27] = Binding affinity to polyG-polyC double stranded RNA at pH 7.0 by fluorimetric titration; outline: as §4
[28] = Binding affinity to polyA-polyU double stranded RNA at pH 7.0 by fluorimetric titration; outline: as §4
Bos taurus [29] = species: Bos taurus; assay: Inhibition of calf thymus topoisomerase 1 assessed as induction of supercoiled plasmid pCI DNA nicking at 10 uM after 30 mins by gel electrophoresis; outline: as §2
Bos taurus [30] = species: Bos taurus; assay: Inhibition of calf thymus topoisomerase 1-mediated supercoiled plasmid pCI DNA relaxation activity at 10 uM after 30 mins by gel electrophoresis; outline: as §2

SMILES | IC50 (MIA PaCa-2 [1]) | IC50 (HEp-2) | IC50 (SW-620) | IC50 [2] | IC50 (MCF7) | IC50 (HeLa [3]) | ΔTm (Nucleic Acid) | ΔTm (DNA [5]) | ΔTm (DNA [6]) | ΔTm (DNA [7]) | log K (DNA [8]) | further results
C(=C\c1ccco1)/c1nc2ccc(C3=NCCN3)cc2[nH]1 | 51 µM | 67 µM | 50 µM | > 100 µM | 9 µM | 10 µM | – | – | – | – | – | –
CC[C@@]1(O)C(=O)OCc2c1cc1n(c2=O)Cc2cc3ccccc3nc2-1 | – | – | – | – | – | – | – | – | – | – | – | Activity (Bos taurus [4]): Active
N=C(NC1CCCCC1)c1ccc2nc(/C=C/c3ccco3)[nH]c2c1 | 78 µM | 65 µM | > 100 µM | > 100 µM | 19 µM | 6 µM | 1.6 °C | 1.5 °C | 1 °C | 1.6 °C | 5.2 | –
C(=C\c1cccs1)/c1nc2ccc(C3=NCCN3)cc2[nH]1.Cl | 10 µM | 11 µM | 11 µM | 29 µM | 3 µM | 5 µM | 2.2 °C | 1.4 °C | 1.3 °C | 1.3 °C | 5 | Activity (MIA PaCa-2 [9]): 1%; Activity (MIA PaCa-2 [10]): 49%; Activity (MIA PaCa-2 [11]): 26%; Activity (MIA PaCa-2 [12]): 2%; Activity (MIA PaCa-2 [13]): 19%; Activity (MIA PaCa-2 [14]): 20%; Activity (Bos taurus [15]): Active; Activity (MIA PaCa-2 [16]): 55%; Activity (MIA PaCa-2 [17]): 1%; Activity (MIA PaCa-2 [18]): 42%; Activity (MIA PaCa-2 [19]): 19%; Activity (MIA PaCa-2 [20]): 39%; Activity (HeLa [21]): 8%; Activity (MIA PaCa-2 [22]): 4%; Activity (MIA PaCa-2 [23]): 31%; Activity (Bos taurus [24]): Active; Activity (HeLa [25]): 14%; Activity (MIA PaCa-2 [26]): 3%; log K [27]: 5.6; log K [28]: 5.8
CC[n+]1c(-c2ccccc2)c2cc(N)ccc2c2ccc(N)cc21 | – | – | – | – | – | – | – | – | – | – | – | Activity (Bos taurus [29]): inactive; Activity (Bos taurus [30]): Active
N=C(N)c1ccc2nc(/C=C/c3ccco3)[nH]c2c1 | > 100 µM | 19 µM | 16 µM | > 100 µM | 12 µM | 4 µM | – | – | – | – | – | –
